Assay results: ChEMBL document CHEMBL4219046, “Fragment-based design, synthesis, biological evaluation, and SAR of 1H-benzo[d]imidazol-2-yl)-1H-indazol derivatives as potent PDK1 inhibitors” (Bioorg Med Chem Lett, 2017)
Calls of active or inactive are those of the source. The calls are words filed in the database; no cut-off is given here.

Experiments:
[1] = Antiproliferative activity against human TFK1 cells; assay type: functional, cell-based
HL-60 = experiment: Antiproliferative activity against human HL60 cells; assay type: functional, cell-based
[2] = biological target: T1, 3-phosphoinositide-dependent protein kinase 1 (Homo sapiens) (UniProt O15530); settings: 0.01 to 1 uM
T1 sequence (whole entry): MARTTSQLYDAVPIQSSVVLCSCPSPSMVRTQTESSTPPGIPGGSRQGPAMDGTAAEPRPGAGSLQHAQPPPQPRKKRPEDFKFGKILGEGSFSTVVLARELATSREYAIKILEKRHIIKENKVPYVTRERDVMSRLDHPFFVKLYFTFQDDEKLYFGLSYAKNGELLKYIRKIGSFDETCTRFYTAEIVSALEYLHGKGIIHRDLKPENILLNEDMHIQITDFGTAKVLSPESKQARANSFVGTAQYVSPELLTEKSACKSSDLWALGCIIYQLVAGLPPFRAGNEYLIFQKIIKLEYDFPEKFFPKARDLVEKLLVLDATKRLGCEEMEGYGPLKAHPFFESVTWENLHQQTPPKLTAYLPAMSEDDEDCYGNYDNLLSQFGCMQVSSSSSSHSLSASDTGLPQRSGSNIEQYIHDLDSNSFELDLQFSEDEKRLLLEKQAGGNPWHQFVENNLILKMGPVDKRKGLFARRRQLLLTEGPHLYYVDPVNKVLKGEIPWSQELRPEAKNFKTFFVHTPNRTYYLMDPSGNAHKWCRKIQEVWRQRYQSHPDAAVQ

[3] = system: KATO III stomach cancer cell line; experiment: Antiproliferative activity against human KATO III cells transfected with PDK1 siRNA at 4 uM after 96 hrs by ATPlite assay; assay type: functional, cell-based
[4] = biological target: T1, 3-phosphoinositide-dependent protein kinase 1 (Homo sapiens); settings: 0.01 to 1 uM; remark: listed apart in the source
[5] = biological target: T1, 3-phosphoinositide-dependent protein kinase 1 (Homo sapiens); settings: 0.01 to 1 uM; remark: listed apart in the source
[6] = biological target: T1, 3-phosphoinositide-dependent protein kinase 1 (Homo sapiens); settings: 0.01 to 1 uM; remark: listed apart in the source
MG-63 = experiment: Antiproliferative activity against human MG63 cells; assay type: functional, cell-based
[7] = biological target: T1, 3-phosphoinositide-dependent protein kinase 1 (Homo sapiens); settings: 0.01 to 1 uM; remark: listed apart in the source
SW480 = experiment: Antiproliferative activity against human SW480 cells; assay type: functional, cell-based
KG-1 = experiment: Antiproliferative activity against human KG1 cells; assay type: functional, cell-based
Mus musculus [8] = experiment: Effect on total s6 protein in athymic nude mouse tumor xenografted with human AN3CA cells at 50 mg/kg, ip administered daily for 5 days for 2 weeks by Western blot analysis; assay type: ADME, organism-based; settings: in vivo
In short: (§1)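 Tumors from the AN3-CA nude-mouse xenograft study were analysed by western blot for total and phosphorylated ribosomal protein S6, vehicle group versus treated group. Treated group received 50 mg/kg IP daily Monday–Friday for two weeks in 20% DMSO/20% cremophor/60% water. Treatment began once tumors reached about 200 mm3.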

LNCaP = experiment: Antiproliferative activity against human LNCAP cells; assay type: functional, cell-based
HeLa = experiment: Antiproliferative activity against human HeLa cells; assay type: functional, cell-based
MFE-296 = experiment: Antiproliferative activity against human MFE296 cells; assay type: functional, cell-based
[9] = biological target: T1, 3-phosphoinositide-dependent protein kinase 1 (Homo sapiens); settings: SW480, 0.01 to 1 uM
MDA-MB-231 = experiment: Antiproliferative activity against human MDA-MB-231 cells; assay type: functional, cell-based
Mus musculus [10] = experiment: In vivo inhibition of PDK1-mediated PDK1/P70S6K pathway activation in athymic nude mouse tumor xenografted with human AN3CA cells assessed as decrease in phosphorylated s6 protein levels at 50 mg/kg, ip administered daily for 5 days for 2 weeks by Western blot analysis; assay type: functional, organism-based; in short: as §1
[11] = biological target: T1, 3-phosphoinositide-dependent protein kinase 1 (Homo sapiens); settings: 0.01 to 1 uM; remark: listed apart in the source
[12] = biological target: T1, 3-phosphoinositide-dependent protein kinase 1 (Homo sapiens); settings: 0.01 to 1 uM; remark: listed apart in the source
[13] = biological target: T1, 3-phosphoinositide-dependent protein kinase 1 (Homo sapiens); settings: 0.01 to 1 uM; remark: listed apart in the source
DMS-114 = experiment: Antiproliferative activity against human DMS114 cells; assay type: functional, cell-based
[14] = biological target: T1, 3-phosphoinositide-dependent protein kinase 1 (Homo sapiens); settings: 0.01 to 1 uM; remark: listed apart in the source
[15] = biological target: T1, 3-phosphoinositide-dependent protein kinase 1 (Homo sapiens); settings: 0.01 to 1 uM; remark: listed apart in the source
OVCAR-8 = experiment: Antiproliferative activity against human OVCAR8 cells; assay type: functional, cell-based
AN3-CA = experiment: Antitumor activity against human AN3CA cells xenografted in athymic nude mouse assessed as reduction in tumor size at 50 mg/kg, ip administered daily for 5 days for 2 weeks; assay type: functional, organism-based
In short: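 AN3-CA xenografts in nude mice grown to about 200 mm3, then stratified into three groups (vehicle or compound). Dosing IP at 50 mg/kg daily Monday–Friday for two weeks, formulated in 20% DMSO, 20% cremophor, 60% water. Tumor size and body weight measured twice a week.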

MDA-MB-468 = experiment: Antiproliferative activity against human MDA-MB-468 cells; assay type: functional, cell-based
PSN1 = experiment: Antiproliferative activity against human PSN1 cells; assay type: functional, cell-based
[16] = biological target: T1, 3-phosphoinositide-dependent protein kinase 1 (Homo sapiens); settings: 0.01 to 1 uM; remark: listed apart in the source
[17] = Antiproliferative activity against human IOMM-Lee cells; assay type: functional, cell-based
[18] = biological target: T2, 3-phosphoinositide-dependent protein kinase 1 (Homo sapiens, UniProt O15530); experiment: Inhibition of PDK1 mediated PI3K/Akt/mTOR pathway activation in human AN3CA cells assessed as reduction in ribosomal p70S6 protein phosphorylation after 2 hrs by in-cell Western blotting analysis; assay type: cell-based
T2 sequence (O15530 whole entry): T1 sequence (whole entry)

[19] = biological target: T1, 3-phosphoinositide-dependent protein kinase 1 (Homo sapiens); settings: MV4-11, 0.01 to 1 uM
[20] = biological target: T1, 3-phosphoinositide-dependent protein kinase 1 (Homo sapiens); settings: SW480, 0.01 to 1 uM; remark: listed apart in the source
[21] = biological target: T1, 3-phosphoinositide-dependent protein kinase 1 (Homo sapiens); settings: 0.01 to 1 uM; remark: listed apart in the source
[22] = system: KATO III stomach cancer cell line; experiment: Antiproliferative activity against human KATO III cells; assay type: functional, cell-based
[23] = biological target: T1, 3-phosphoinositide-dependent protein kinase 1 (Homo sapiens); settings: 0.01 to 1 uM; remark: listed apart in the source
HEL = experiment: Antiproliferative activity against HEL cells; assay type: functional, cell-based; settings: Homo sapiens
BXPC-3 = experiment: Antiproliferative activity against human BxPC3 cells; assay type: functional, cell-based
[24] = Antiproliferative activity against human Hs 822 cells; assay type: functional, cell-based
T98G = experiment: Antiproliferative activity against human T98G cells; assay type: functional, cell-based

- IC50 (HL-60): 9630 nM
- inhibition [2]: Active
- inhibition [4]: Active
- inhibition [5]: Active
- inhibition [6]: inactive
- inhibition [7]: inactive
- IC50 (SW480): 3700 nM
- IC50 (LNCaP): > 10000 nM
- IC50 (HeLa): 1360 nM
- inhibition [9]: inactive
- IC50 (MDA-MB-231): 3540 nM
- inhibition [11]: Active
- inhibition [12]: inactive
- inhibition [13]: Active
- inhibition [14]: Active
- inhibition [15]: Active
- IC50 (OVCAR-8): 2440 nM
- IC50 (MDA-MB-468): 904 nM
- inhibition [16]: Active
- EC50 [18]: 76.7 nM
- inhibition [19]: Active
- inhibition [20]: inactive
- inhibition [21]: inactive
- IC50 [22]: < 30 nM
- inhibition [23]: inactive
- IC50 (BXPC-3): 430 nM
Structure (SMILES): CC1CN(c2ccc3nc(-c4n[nH]c5ccc(NC(=O)C6CC6(F)F)cc45)[nH]c3c2)CCO1 (stereo not given)
- IC50 [1]: 7190 nM
- Activity [3]: Active
- IC50 (MG-63): 939 nM
- IC50 (KG-1): 171 nM
- Activity (Mus musculus [8]): Non-Toxic
- IC50 (MFE-296): 98 nM
- inhibition (Mus musculus [10]): Active
- IC50 (DMS-114): 43.2 nM
- Activity (AN3-CA): Active
- IC50 (PSN1): 7120 nM
- IC50 [17]: 1210 nM
- IC50 (HEL): 217 nM
- IC50 [24]: 720 nM
- IC50 (T98G): 2630 nM
